TRPC4 block – inhibitors of mouse TRPC4 channel, primary screen, Fluo4 calcium, HEK293 TRPC4beta/mu-opioid cells | DAMGO-evoked Fluo4 calcium flux; stronger effect = lower value | B-score at 10 µM | 300,000 compounds, 0.39% hits | Short transient receptor potential channel 4 (Mus musculus), Q9QUQ5 | AID 2247, 2010;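 active means B-score over 3 SD under the library average, no early fluorescence shift, positive overall ratio signal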
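Assay system – HEK293 line stably carrying TRPC4beta and mu-opioid receptor · Doses – single dose · Detection – Fluo4 calcium-dye fluorescence, kinetic read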
TRPC6 act – mouse TRPC6 channel activators, primary screen, cell-based, HEK293, membrane potential dye; HEK293-TRPC6 membrane potential dye fluorescence; stronger effect = higher value; 310,000 compounds, 0.13% hits; Short transient receptor potential channel 6 (Mus musculus), Q61143; B-score at 10 µM;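 active means B-score of the integrated fluorescence ratio above library mean plus 3 SD, and starting fluorescence ratio within library mean plus 5 SD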;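 further: higher score means more depolarization so channel activation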
Target sequence (Q61143 whole entry, looked up): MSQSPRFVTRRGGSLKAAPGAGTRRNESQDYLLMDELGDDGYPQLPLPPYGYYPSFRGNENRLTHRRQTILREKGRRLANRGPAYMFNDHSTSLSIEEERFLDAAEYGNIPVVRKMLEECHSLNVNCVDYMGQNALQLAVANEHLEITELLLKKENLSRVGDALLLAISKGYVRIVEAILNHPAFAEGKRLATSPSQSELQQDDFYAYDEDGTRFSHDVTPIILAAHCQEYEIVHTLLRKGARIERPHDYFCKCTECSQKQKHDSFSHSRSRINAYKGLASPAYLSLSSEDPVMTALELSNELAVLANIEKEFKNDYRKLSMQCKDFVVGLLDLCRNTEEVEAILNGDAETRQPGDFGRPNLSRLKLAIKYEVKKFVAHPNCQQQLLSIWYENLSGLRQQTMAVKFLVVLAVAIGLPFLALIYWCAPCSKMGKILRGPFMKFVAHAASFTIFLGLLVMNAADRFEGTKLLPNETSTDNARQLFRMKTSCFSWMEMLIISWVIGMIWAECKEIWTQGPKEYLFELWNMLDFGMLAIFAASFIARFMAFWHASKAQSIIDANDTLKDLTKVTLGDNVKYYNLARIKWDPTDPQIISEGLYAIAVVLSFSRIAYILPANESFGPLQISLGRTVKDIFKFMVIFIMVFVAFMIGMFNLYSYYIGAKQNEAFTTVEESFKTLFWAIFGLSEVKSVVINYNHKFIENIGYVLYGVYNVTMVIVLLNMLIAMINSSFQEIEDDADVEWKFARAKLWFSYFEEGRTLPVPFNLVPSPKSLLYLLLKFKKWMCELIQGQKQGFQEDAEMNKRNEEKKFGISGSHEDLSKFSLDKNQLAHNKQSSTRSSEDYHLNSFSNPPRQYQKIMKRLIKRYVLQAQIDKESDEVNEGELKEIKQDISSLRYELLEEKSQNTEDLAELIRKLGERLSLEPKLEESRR
TRPC4 potent – positive allosteric modulators of TRPC4, primary screen, cell-based, mouse TRPC4beta, HEK293 mu-opioid, Fluo-4 calcium; Short transient receptor potential channel 4 (Mus musculus), Q9QUQ5; DAMGO EC20, Fluo-4 Ca2+ flux; stronger effect = higher value; B-score at 10 µM; 310,000 compounds, 0.42% hits; AID 2227, 2009;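 active means B-score of calcium response area above 5 SD of library B-scores, with initial fluorescence ratio within 5 SD of library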;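 further: B-score of integrated fluorescence ratio over time as area under calcium response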
TRPC6 inhibitor – mouse TRPC6 channel inhibitors, primary screen, cell-based, HEK293, membrane potential dye; Short transient receptor potential channel 6 (Mus musculus), Q61143; ACh-evoked depolarization; stronger effect = lower value; B-score at 10 µM; 310,000 compounds, 1.1% hits;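 active means B-score under library mean minus 3 SD, initial fluorescence not abnormally high, positive integrated signal ratio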;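 further: B-score derived from integrated fluorescence ratio over the kinetic read; more negative B-score means stronger inhibition of depolarization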
TRPC4 act – activators of mouse TRPC4 channel, primary screen, Fluo4 calcium, HEK293 TRPC4beta/mu-opioid cells; Short transient receptor potential channel 4 (Mus musculus), Q9QUQ5; Fluo4 calcium fluorescence; stronger effect = higher value; B-score at 10 µM; 310,000 compounds, 0.49% hits;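 active means B-score above 5 SD of library B-scores, and initial fluorescence ratio not above library mean plus 5 SD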;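 further: positive B-score marks a calcium rise read as TRPC4 activation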
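Material: TRPC4beta and mu-opioid receptor HEK293 stable cells | Incubation: 45 min room-temperature Fluo4 loading, 110 s read | Detection: Kinetic Fluo4 calcium fluorescence | Measure: Integrated baseline-normalised fluorescence ratio, converted to per-well B score | Benchmarks: Low control buffer alone, high control maximal DAMGO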
HEK293 MPD ctr – parental HEK293 membrane potential modulation, confirmation, counter-screen for TRPC6 modulator project, cell-based; shares compounds with TRPC6 inhibitor; membrane potential dye fluorescence; membrane potential signal change, % at 10 µM; 2,400 compounds, 51% hits; AID 488924, 2010;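 active means membrane potential signal moves up or down beyond 5 SD from buffer-only wells, on both duplicate plates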
HEK293 MPD ctr 2 – second check of TRPC6 modulator effects in parental HEK293 cells | shares compounds with TRPC6 inhibitor | membrane potential dye fluorescence; after compound, maximal acetylcholine stimulation | inhibition, % at 10 µM | 2,400 compounds, 14% hits | AID 488926;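 active means membrane potential signal drops by more than 5 SD from the mean control signal, in both duplicate plates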;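 further: plate controls were acetylcholine ECmax control wells for no effect and buffer only wells for full effect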
TRPC4 ctr mod – TRPC4 modulation by TRPC6 hit compounds, confirmation, selectivity assay for TRPC6 modulator project, cell-based, HEK293 TRPC4/mu-opioid, membrane potential dye, mouse. 2,400 compounds, 69% hits. shares compounds with TRPC6 inhibitor. membrane potential fluorescence. percent change from control (negative = decrease, positive = increase), % at 10 µM. AID 488927, 2010;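 active means membrane potential signal moved up or down beyond 5 SD of buffer control wells, in both duplicate plates, actives on both sides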;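 further: plate controls were assay buffer wells for no effect and DAMGO maximal-effect wells for full effect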
TRPC4/MOR inh 2 – mouse TRPC4 off-target activity of TRPC6 modulators, second screen; shares compounds with TRPC6 inhibitor; HEK293 TRPC4/mu-opioid, membrane potential dye fluorescence; stimulated with maximal-effect DAMGO; inhibition, % at 10 µM; 2,400 compounds, 55% hits;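 active means drop in membrane potential signal beyond 5 SD of the control wells in both duplicate plates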;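 further: TRPC4 counter screen for TRPC6 hits run under conditions tuned for TRPC6 not TRPC4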
TRPC6 block conf – mouse TRPC6 channel inhibitors, confirmation, HEK293 cells, membrane potential dye, duplicate; 3,300 compounds, 43% hits; shares compounds with TRPC6 inhibitor; ACh-evoked depolarization; inhibition, % at 10 µM;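 active means fluorescence ratio falls more than 5 SD below the full-stimulation control mean, in both duplicate runs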;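 further: integrated fluorescence ratio of peak minus minimum over baseline after agonist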
TRPC6 act conf – mouse TRPC6 channel activators, confirmation, HEK293 cells, membrane potential dye, duplicate; shares compounds with TRPC6 inhibitor; HEK293-TRPC6 membrane potential dye fluorescence, FDSS; activation, % at 10 µM; 2,800 compounds, 11% hits;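 active means ratio signal rise beyond 5 SD above unstimulated control wells' mean, seen in both duplicate runs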;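 further: plate controls were buffer EC0 wells for no effect and acetylcholine ECmax response for full effect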
* marks the source's active call; other numbers are inactive results; i = inactive; · = no result given. A selection: hits, their analogues and other compounds. The true share with any hit is near 2.3%.

SMILES	TRPC4 block	TRPC6 act	TRPC4 potent	TRPC6 inhibitor	TRPC4 act	HEK293 MPD ctr	HEK293 MPD ctr 2	TRPC4 ctr mod	TRPC4/MOR inh 2	TRPC6 block conf	TRPC6 act conf
Cc1ccc2nc(SCC(=O)Nc3cc(C)on3)nc(=O)n2c1	i	i	i	i	i	·	·	·	·	·	·
CN1C(=O)/C(=C\c2ccc(N(C)C)cc2)OC1=S	i	19*	i	i	i	322%*	i	74%*	i	i	123%*
Cc1oc(-c2ccccc2)cc1C(=O)NC1CCN(Cc2ccccc2)CC1	i	i	i	i	i	·	·	·	·	·	·
CC1CN(C(=O)c2ccc(OC3CCN(Cc4ccccn4)CC3)cc2)CCN1C (configuration not stated)	i	i	i	i	i	·	·	·	·	·	·
CCN(CC)C(=O)CSc1nc2ccccc2c(=O)n1-c1cccc(OC)c1	i	12*	i	-5.9*	i	158%*	i	36%*	i	i	73%*
COc1cc(C)c(/C=C(\C#N)C(=O)Nc2ccc(C)cc2)cc1C(C)C	i	i	i	i	i	·	·	·	·	·	·
N=c1c(-c2nc3ccccc3[nH]2)cc(C(=O)c2cccs2)nn1-c1ccc(Cl)cc1	i	i	i	-6.2*	i	i	i	-19%*	56%*	i	i
CC1(C)CC(=O)C=C(c2cccs2)C1	i	i	i	i	i	·	·	·	·	·	·
CC(=O)c1cccc(Nc2cc(C)nc3c(C)cc(C)cc23)c1	-6*	i	i	-5.8*	i	-102%*	76%*	-22%*	65%*	56%*	i
CCOC(=O)N1CCN(C(=O)COc2ccc3ccccc3c2Br)CC1	i	i	i	-6.6*	i	i	i	12%*	i	i	·
CCN(CC)CCN(C(=O)c1ccc2c(c1)OCCO2)c1nc2cc3c(cc2s1)OCO3	i	i	i	-5.8*	i	i	i	-23%*	84%*	50%*	i
Fc1ccccc1-c1nc(NCCCN2CCOCC2)c2ccccc2n1	i	i	i	-5.1*	i	-272%*	i	-47%*	55%*	52%*	i

Source: PubChem BioAssay
